Activity calls are given as the source filed them. The calls are words filed in the database; no cut-off is given here.
How the values were obtained:
[1] = Inhibition of beta lactamase
In short: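 AmpC β-lactamase (1 nM final) with CENTA substrate (100 μM final; Km 48 μM) in 50 mM potassium phosphate, pH 7.0. Cleavage was read as absorbance at 405 nm over 3 min, and activity was taken from initial rates. Each compound was run twice: without Triton X-100 after a 5 min enzyme preincubation before substrate, and with 0.01% Triton X-100 with no preincubation. Inhibition was then compared between the two conditions.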

Cruzipain [2] = molecular target: T1, Cruzipain (Trypanosoma cruzi, UniProt P25779); assay: Inhibition of Trypanosoma cruzi cruzain assessed as Z-Phe-Arg-aminomethylcoumarin cleavage
Cruzipain [3] = molecular target: T1, Cruzipain; assay: Inhibition of Trypanosoma cruzi cruzain assessed as Z-Phe-Arg-aminomethylcoumarin cleavage by competitive binding assay
In short: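 Cruzain (0.4 nM) in 0.1 M sodium acetate pH 5.5, 5 mM DTT, 0.01% Triton X-100. Each compound tested at four or more concentrations against seven Z-FR-AMC levels (0.31-20 μM, 2-fold steps). Activity from initial rates over 5 min. Ki derived from Lineweaver-Burk and Dixon plots.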

T1 sequence (P25779 whole entry): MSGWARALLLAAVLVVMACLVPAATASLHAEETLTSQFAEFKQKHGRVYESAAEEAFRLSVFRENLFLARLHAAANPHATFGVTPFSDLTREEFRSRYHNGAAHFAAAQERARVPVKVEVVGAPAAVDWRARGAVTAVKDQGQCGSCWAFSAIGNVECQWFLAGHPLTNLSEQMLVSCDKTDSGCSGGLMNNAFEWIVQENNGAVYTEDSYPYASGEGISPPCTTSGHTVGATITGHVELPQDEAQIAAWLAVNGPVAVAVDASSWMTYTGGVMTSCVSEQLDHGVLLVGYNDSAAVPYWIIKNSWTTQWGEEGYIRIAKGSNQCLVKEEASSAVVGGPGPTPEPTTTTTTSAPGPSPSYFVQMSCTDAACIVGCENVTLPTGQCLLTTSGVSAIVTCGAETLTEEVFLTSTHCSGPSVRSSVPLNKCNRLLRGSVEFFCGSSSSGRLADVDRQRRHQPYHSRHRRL

| Structure (SMILES) | inhibition [1] | IC50 (Cruzipain [2]) | Ki (Cruzipain [3]) |
| --- | --- | --- | --- |
| O=C(CNC(=O)c1ccc(Cl)cc1)OC(C(=O)Nc1ccc(Cl)cc1C(F)(F)F)c1ccccc1 (stereo unspecified) | inactive | 700 nM | – |
| O=C(CNC(=O)c1ccccc1)OC(C(=O)Nc1cc(C(F)(F)F)ccc1Cl)c1ccccc1 (stereo unspecified) | inactive | 300 nM | 65 nM |
| Cc1cc(C(=O)NCC(=O)OC(C(=O)Nc2cc(C(F)(F)F)ccc2Cl)c2ccccc2)ccc1[N+](=O)[O-] (stereo unspecified) | inactive | 400 nM | – |
| COc1ccc(NC(=O)COC(=O)C(CC(C)C)N2C(=O)C3CC=CCC3C2=O)cc1Cl (stereo unspecified) | – | – | 800 nM |
| Clc1ccc2[nH]c3c(NCCCN4CCOCC4)ncnc3c2c1 | – | – | 2000 nM |
| CC(NC(=O)c1ccccc1Cl)C(=O)OC(C(=O)Nc1cc(C(F)(F)F)ccc1Cl)c1ccccc1 (stereo unspecified) | inactive | 11000 nM | – |
| CC(C)C(NC(=O)c1ccco1)C(=O)NCC(c1ccco1)N1CCCCC1 (stereo unspecified) | inactive | 7000 nM | 6000 nM |
| Cc1cc(NC(=O)COC(=O)C(Cc2ccccc2)NC(=O)c2ccco2)no1 (stereo unspecified) | inactive | 38000 nM | – |
| O=C(CNC(=O)c1ccc(Cl)cc1)OCC(=O)c1ccc2c(c1)OCCO2 | inactive | 500 nM | – |
| COCCn1c(C)cc(C(=O)COC(=O)CNC(=O)c2ccccc2)c1C | inactive | 18000 nM | – |
| COc1ccc(Cl)cc1NC(=O)COC(=O)C(CC(C)C)N1C(=O)C2CC=CCC2C1=O (stereo unspecified) | inactive | 1000 nM | – |
| Cc1cc(NC(=O)COC(=O)C(Cc2c[nH]c3ccccc23)NC(=O)c2ccc(F)cc2)no1 (stereo unspecified) | inactive | 3000 nM | – |
| Cc1ccccc1OCC(=O)NCC(=O)OCC(=O)c1ccc2ccccc2c1 | inactive | 700 nM | – |

— ChEMBL document CHEMBL1177731, “Complementarity between a docking and a high-throughput screen in discovering new cruzain inhibitors” (J Med Chem, 2010)
